Our source for the IC50, inhibition and INH values is ChEMBL document CHEMBL4011604, “Bishomoisoprenoid triazole bisphosphonates as inhibitors of geranylgeranyl diphosphate synthase” (Bioorg Med Chem, 2017).

Test [1] deals with T1, Farnesyl pyrophosphate synthase (Homo sapiens, UniProt P14324).
T1 sequence (P14324 whole entry): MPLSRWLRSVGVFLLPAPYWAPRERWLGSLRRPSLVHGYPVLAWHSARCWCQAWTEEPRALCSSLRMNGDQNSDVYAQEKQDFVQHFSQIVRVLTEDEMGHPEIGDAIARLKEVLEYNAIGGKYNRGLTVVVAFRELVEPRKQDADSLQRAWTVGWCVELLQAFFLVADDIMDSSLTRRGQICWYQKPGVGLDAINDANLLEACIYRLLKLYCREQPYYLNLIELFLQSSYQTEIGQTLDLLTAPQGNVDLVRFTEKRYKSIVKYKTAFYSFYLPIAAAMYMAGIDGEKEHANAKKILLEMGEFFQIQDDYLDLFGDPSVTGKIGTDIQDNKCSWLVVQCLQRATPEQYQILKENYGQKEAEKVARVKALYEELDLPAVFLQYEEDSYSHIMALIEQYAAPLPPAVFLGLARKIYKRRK
Briefly: Inhibition of recombinant FDPS (unknown origin) using GPP as substrate pretreated for 10 mins followed by substrate addition after 30 mins in presence of [14C]-IPP by liquid scintillation counting method. Put shortly: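 Recombinant FDPS assayed by a previously described method, each concentration in duplicate, three independent experiments. IC50 derived from concentration-response curves by Chou–Talalay median-effect analysis.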

Test [2] is filed under the species Homo sapiens. The test can be described thus: Inhibition of Rab GGTase2 in human RPMI8226 cells assessed as decrease in Rab GTPase geranylgeranylation by measuring accumulation of intracellular lambda light chain at 0.1 to 50 uM after 48 hrs by ELISA. Type of test: cell-based. The gist of the method:
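Intracellular lambda light chain in RPMI-8226 cells after 48 h incubation with compounds (lovastatin 10 μM positive control). Quantified by human lambda light chain ELISA on whole-cell lysate and normalised to BCA total protein. Results given as percent of untreated control, mean + SD, n=3. Significance by unpaired two-tailed t-test, p < 0.05.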

Test [3] is described as follows: Inhibition of recombinant rat FTase using FDP as substrate measured after 1 hr by dansyl-GCVLS dye based fluorescence assay. Put shortly: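 Recombinant FTase 18 nM started reactions in 50 mM HEPPSO, 5 mM TCEP-HCl, 5 mM MgCl2 with 10 μM FDP and 5 μM dansyl-GCVLS, 30 °C for 1 h, with or without compound. Peptide prenylation followed as rise in dansyl fluorescence (ex 340 / em 520 nm) over time. IC50 by Chou–Talalay analysis.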

Test [4] has as its target geranylgeranyltransferase type-I (Rattus norvegicus, UniProt P53610+Q04631). The test can be described thus: Inhibition of recombinant rat GGTase1 expressed in Escherichia coli using GGDP as substrate measured after 2 hrs by dansyl-GCVLS dye based fluorescence assay. Put shortly: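 Recombinant GGTase I 24 nM added to 50 mM HEPPSO, 5 mM TCEP-HCl containing 10 μM GGDP and 5 μM dansyl-GCVLS. Incubated 2 h at 30 °C with or without compound, with prenylation tracked as dansyl fluorescence increase (ex 340 / em 520 nm) over time. IC50 from Chou–Talalay curve fitting.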

Test [5] is filed under the species Homo sapiens. Briefly: Inhibition of Rab GGTase2 in human RPMI8226 cells assessed as decrease in Rab6 geranylgeranylation at 5 to 50 uM after 48 hrs by western blot analysis. The test is classed as cell-based. Put shortly: (§1)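 Membrane-bound Rab6 measured in RPMI-8226 cells treated 48 h (lovastatin 10 μM positive control). Cells lysed with Triton X-114 and the detergent (membrane) fraction immunoblotted for Rab6, with calnexin as loading control. Densitometry gives Rab6/calnexin relative to untreated cells.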

For test [6], the target named is T2, Geranylgeranyl transferase type I (Homo sapiens) (UniProt P49354+P53609). Briefly: Inhibition of GGTase1 in human RPMI8226 cells assessed as decrease in Rap1a geranylgeranylation at 0.1 to 50 uM after 48 hrs by Western blot method. Type of test: cell-based. The gist of the method:
(§2)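 RPMI-8226 myeloma cells exposed 48 h to test compounds over a range of concentrations, lovastatin 10 μM as positive control. Whole-cell RIPA lysates with protease/phosphatase inhibitors, protein by BCA; equal protein run on SDS-PAGE and immunoblotted with antibody recognising only unmodified Rap1a, β-tubulin as loading control, HRP secondary with ECL detection.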

Test [7] is filed under the species Homo sapiens. Briefly: Inhibition of Rab GGTase2 in human RPMI8226 cells assessed as disruption of Rab6 geranylgeranylation at 1 to 10 uM after 48 hrs by western blot analysis. Type of test: cell-based. The gist of the method: as §1
The target in test [8] is T2, Geranylgeranyl transferase type I (Homo sapiens). The test can be described thus: Inhibition of GGTase1 in human RPMI8226 cells assessed as decrease in Rap1a geranylgeranylation at 0.5 uM after 48 hrs by Western blot method. Type of test: cell-based. Put shortly:
as §2

Test [9] deals with T3, Geranylgeranyl pyrophosphate synthase (Homo sapiens, UniProt O95749).
T3 sequence (O95749 whole entry): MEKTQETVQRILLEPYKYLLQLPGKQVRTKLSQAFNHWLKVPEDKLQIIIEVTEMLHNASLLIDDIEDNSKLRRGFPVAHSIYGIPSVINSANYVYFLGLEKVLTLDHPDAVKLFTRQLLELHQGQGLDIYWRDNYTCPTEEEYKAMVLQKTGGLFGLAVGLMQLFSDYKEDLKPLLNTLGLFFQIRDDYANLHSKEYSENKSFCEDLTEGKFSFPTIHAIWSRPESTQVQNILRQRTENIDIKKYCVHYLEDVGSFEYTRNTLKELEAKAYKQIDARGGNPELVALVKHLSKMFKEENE
The test can be described thus: Inhibition of recombinant GGDPS (unknown origin) using FPP as substrate pretreated for 10 mins followed by substrate addition after 30 mins in presence of [14C]-IPP by liquid scintillation counting analysis. Put shortly:
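Recombinant GGDPS from a commercial source; compounds tested in duplicate at multiple concentrations, three independent experiments. IC50 values from concentration-response curves by Chou–Talalay median-effect analysis.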

The target in test [10] is T2, Geranylgeranyl transferase type I (Homo sapiens). Briefly: Inhibition of GGTase1 in human RPMI8226 cells assessed as decrease in Rap1a geranylgeranylation after 48 hrs by Western blot method. The test is classed as cell-based. Put shortly:
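RPMI-8226 myeloma cells exposed 48 h to varying compound concentrations, lovastatin 10 μM as positive control. Whole-cell lysate made in RIPA buffer with protease/phosphatase inhibitors, protein by BCA; equal protein run on SDS-PAGE, blotted to PVDF, probed with antibody recognising only unmodified Rap1a, β-tubulin as loading control, HRP secondary with ECL detection.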

For test [11], the species on record is Homo sapiens. The test can be described thus: Inhibition of Rab GGTase2 in human RPMI8226 cells assessed as decrease in Rab GTPase geranylgeranylation by measuring accumulation of intracellular lambda light chain after 48 hrs by ELISA. Type of test: cell-based. Put shortly: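 RPMI-8226 cells treated 48 h with varying compound concentrations (lovastatin 10 μM control). Intracellular lambda light chain in whole-cell lysate quantified by human lambda ELISA, normalised to total protein (BCA), expressed as percent of untreated control; mean + SD, n=3; unpaired two-tailed t-test, p < 0.05.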

The species named for test [12] is Homo sapiens. Briefly: Inhibition of Rab GGTase2 in human RPMI8226 cells assessed as decrease in Rab6 geranylgeranylation after 48 hrs by western blot analysis. The test is classed as cell-based. Put shortly: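 RPMI-8226 cells, 48 h with varying compound concentrations, lovastatin 10 μM as control. Cells lysed with Triton X-114; detergent (membrane) fraction immunoblotted for Rab6 with calnexin loading control. Rab6 band densitometry normalised to calnexin, then to untreated cells (relative intensity).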

Calls of active or inactive are those of the source. The calls are words filed in the database; no cut-off is given here.

For the compound `CC(C)=CCC/C(C)=C/CCCn1cc(CC(P(=O)(O)O)P(=O)(O)O)nn1`, the IC50 was 33.3 µM in test [1], greater than 100 µM in test [3] and greater than 100 µM in test [4]. Also, the inhibition result (in the test listed under Homo sapiens [2]; in the test filed under Homo sapiens [5]; in test [6]) was “Active” throughout.
On to `CC(C)=CCC/C(C)=C\CCCn1cc(CC(P(=O)(O)O)P(=O)(O)O)nn1`, for which the IC50 in test [1] is 29.8 µM; in [3], greater than 100 µM; in test [4] it was greater than 100 µM. Besides, the inhibition result (in the test filed under Homo sapiens [2]; in the test filed under Homo sapiens [7]; in test [8]) was “Active” in each case.
For `CC(C)=CCCCn1cc(CC(P(=O)(O)O)P(=O)(O)O)nn1`, the IC50 in test [1] was greater than 100 µM; in test [3], greater than 100 µM; in test [4], greater than 100 µM; in test [9] it was 3.6 µM. Also, the inhibition entry (in the test filed under Homo sapiens [2]; in the test listed under Homo sapiens [5]; in [6]) was “Active” each time.
With `CC(C)=CCC/C(C)=C/CCn1cc(CC(P(=O)(O)O)P(=O)(O)O)nn1`, the INH (in test [10]; in the test listed under Homo sapiens [11]; in the test listed under Homo sapiens [12]) was 0.09 µM in each case. Further, the IC50 in [9] was found to be 0.17 µM.
